Source: ChEMBL document CHEMBL2440001, “Design and synthesis of novel 3,5-bis-N-(aryl/heteroaryl) carbamoyl-4-aryl-1,4-dihydropyridines as small molecule BACE-1 inhibitors” (Bioorg Med Chem, 2013)
Peptide text beside a SMILES is read from it. * marks the point of attachment. X1 = C[C@H](NC[C@H](C)N*)C(=O)N[C@@H](CCC(=O)O)C(=O)N[C@@H](Cc1ccccc1)C(=O)O

Experiments:
Beta-secretase 1 [1] = target: T1, Beta-secretase 1 (Homo sapiens, UniProt P56817); experiment: Inhibition of recombinant human BACE-1 using SEVNLDAEFK as substrate at 10 uM after 90 mins by FRET assay
T1 sequence (P56817 whole entry): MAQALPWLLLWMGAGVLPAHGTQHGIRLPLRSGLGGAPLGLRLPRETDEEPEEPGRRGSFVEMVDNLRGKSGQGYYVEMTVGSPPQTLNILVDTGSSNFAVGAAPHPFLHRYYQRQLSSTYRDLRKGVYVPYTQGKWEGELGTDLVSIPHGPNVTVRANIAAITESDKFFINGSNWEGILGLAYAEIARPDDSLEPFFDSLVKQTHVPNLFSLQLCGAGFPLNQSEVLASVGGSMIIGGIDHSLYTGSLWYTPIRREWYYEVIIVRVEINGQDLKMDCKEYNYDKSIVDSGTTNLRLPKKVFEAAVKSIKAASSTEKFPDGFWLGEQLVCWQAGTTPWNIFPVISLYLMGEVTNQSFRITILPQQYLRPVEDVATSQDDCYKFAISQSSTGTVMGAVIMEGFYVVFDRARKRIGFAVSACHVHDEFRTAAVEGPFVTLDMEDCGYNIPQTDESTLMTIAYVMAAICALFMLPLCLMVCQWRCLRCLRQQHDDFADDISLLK

Beta-secretase 1 [2] = target: T1, Beta-secretase 1; experiment: Inhibition of recombinant human BACE-1 using SEVNLDAEFK as substrate at 50 uM after 90 mins by FRET assay
Beta-secretase 1 [3] = target: T1, Beta-secretase 1; experiment: Inhibition of recombinant human BACE-1 using SEVNLDAEFK as substrate after 90 mins by FRET assay
Cavia porcellus = species: Cavia porcellus; experiment: Antagonist activity at calcium channel albino guinea pig ileal longitudinal smooth muscle assessed as inhibition of KCl-induced contraction
How it was run: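 Fasted guinea-pig ileal longitudinal smooth muscle, 2 cm segments under 0.5 g resting tension, contracted with 40 mM KCl. Compounds were added cumulatively, and relaxation was expressed as percent of control. IC30 (30% relaxation) was read graphically from the curves.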

Structure (SMILES)	inhibition (Beta-secretase 1 [1]) [%]	inhibition (Beta-secretase 1 [2]) [%]	IC50 (Beta-secretase 1 [3]) [µM]	IC15 (Cavia porcellus)	IC30 (Cavia porcellus) [µM]
CC1=C(C(=O)Nc2cc(C)on2)C(c2cccc([N+](=O)[O-])c2)C(C(=O)Nc2cc(C)on2)=C(C)N1	11.6	–	–	–	–
COc1ccc(C2C(C(=O)Nc3nc(C)cs3)=C(C)NC(C)=C2C(=O)Nc2nc(C)cs2)cc1	44.4	86.3	–	–	–
CC1=C(C(=O)Nc2nc3ccccc3s2)C(c2ccccc2[N+](=O)[O-])C(C(=O)Nc2nc3ccccc3s2)=C(C)N1	65.6	87.2	4.27	6.47 ×10⁻⁷ M	–
CCOc1ccc2nc(NC(=O)C3=C(C)NC(C)=C(C(=O)Nc4nc5ccc(OCC)cc5s4)C3c3cccc([N+](=O)[O-])c3)sc2c1	49.1	94	–	–	–
CC1=C(C(=O)Nc2nccs2)C(c2ccc([N+](=O)[O-])cc2)C(C(=O)Nc2nccs2)=C(C)N1	28.1	46.8	–	–	–
CC(C)C[C@H](NC(=O)[C@H](CC(N)=O)NC(=O)[C@@H](NC(=O)[C@@H](N)CCC(=O)O)C(C)C)C(=O)N[C@@H](C)CN[C@@H](C)C(=O)N[C@@H](CCC(=O)O)C(=O)N[C@@H](Cc1ccccc1)C(=O)O (H-EVNL-X1)	–	–	0.003	–	–
CC1=C(C(=O)Nc2nc(C)cs2)C(c2ccccc2[N+](=O)[O-])C(C(=O)Nc2nc(C)cs2)=C(C)N1	69.4	95	4.66	1.82 µM	–
CC1=C(C(=O)Nc2nc(C)cs2)C(c2ccc([N+](=O)[O-])cc2)C(C(=O)Nc2nc(C)cs2)=C(C)N1	77.2	88	4.21	4.63 µM	–
CC1=C(C(=O)Nc2nc(C)cs2)C(c2cccc([N+](=O)[O-])c2)C(C(=O)Nc2nc(C)cs2)=C(C)N1	34.8	70.4	–	–	–
CC1=C(C(=O)Nc2cc(C)on2)C(c2ccccc2[N+](=O)[O-])C(C(=O)Nc2cc(C)on2)=C(C)N1	12.7	54	–	–	–
CC1=C(C(=O)Nc2nc(C)cs2)C(c2ccco2)C(C(=O)Nc2nc(C)cs2)=C(C)N1	66.4	95.1	6.78	2.26 µM	–
CC1=C(C(=O)Nc2nc3ccccc3s2)C(c2ccc([N+](=O)[O-])cc2)C(C(=O)Nc2nc3ccccc3s2)=C(C)N1	49.8	90.8	–	–	–
CC1=C(C(=O)Nc2cc(C)on2)C(c2ccc([N+](=O)[O-])cc2)C(C(=O)Nc2cc(C)on2)=C(C)N1	23.5	43	–	–	–
CC1=C(C(=O)Nc2cc(C)on2)C(c2ccc[nH]2)C(C(=O)Nc2cc(C)on2)=C(C)N1	24.1	57.4	–	–	–
COC(=O)C1=C(C)NC(C)=C(C(=O)OC)C1c1ccccc1[N+](=O)[O-]	–	–	–	0.00202 µM	0.00927
CC1=C(C(=O)Nc2nc3ccccc3s2)C(c2ccccc2)C(C(=O)Nc2nc3ccccc3s2)=C(C)N1	44.9	–	–	–	–
CC1=C(C(=O)Nc2nc3ccccc3s2)C(c2cccc([N+](=O)[O-])c2)C(C(=O)Nc2nc3ccccc3s2)=C(C)N1	49.4	56.2	–	–	–
